Screening results as filed in PubChem.
hDAT+cocaine = human DAT dopamine uptake with cocaine, either direction; Q01959; LLC-PK1 hDAT cells, [14C]-dopamine uptake with cocaine IC80; actives deviate in either direction; B-score at 10 µM; actives 1.3% (n = 110,000); AID 449768;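 active = Z score or B-score, a plate-position-corrected score, falls beyond the plate's 99.7% confidence bounds, in either direction; inactive = both scores lie inside the 99.7% bounds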;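 also: scored against the spread of the other compound wells on the same plate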
D1 mod = D1 dopamine receptor (human) allosteric modulation. P21728. B-score at 10 µM. HEK293 D1, CRE-luciferase, dopamine EC30 potentiation; actives deviate in either direction. AID 641. actives 5.9% (n = 58,000);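 active = luminescence count or its row- and column-corrected plate score outside the 99.7% band of the plate's sample wells, on either side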
Target sequence (P21728 whole entry, looked up): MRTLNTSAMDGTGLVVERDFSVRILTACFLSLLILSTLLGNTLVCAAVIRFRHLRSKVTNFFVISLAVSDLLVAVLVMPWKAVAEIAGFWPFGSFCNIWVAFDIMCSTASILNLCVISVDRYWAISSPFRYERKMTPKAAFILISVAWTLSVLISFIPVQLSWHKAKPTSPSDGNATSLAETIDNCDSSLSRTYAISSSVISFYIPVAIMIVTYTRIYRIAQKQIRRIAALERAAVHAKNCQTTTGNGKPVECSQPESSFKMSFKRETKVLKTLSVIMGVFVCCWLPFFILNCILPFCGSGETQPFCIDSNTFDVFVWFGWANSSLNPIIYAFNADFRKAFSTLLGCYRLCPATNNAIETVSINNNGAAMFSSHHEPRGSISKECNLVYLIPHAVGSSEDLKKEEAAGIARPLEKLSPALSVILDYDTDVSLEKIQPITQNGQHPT
Calb biofilm kill = kills Candida albicans biofilms; C. albicans biofilm + clotrimazole, Alamar Blue; inhibition, % at 6 µM; actives 0.14% (n = 85,000); AID 834;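 active = inhibition above 20%; inactive = inhibition below 20%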;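 also: preformed 24 hr biofilms exposed to compound for 48 hr; 0% = biofilm without compound and 100% = blank killed by clotrimazole plus chlorhexidine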
MMP13 inh = inhibitors of human MMP13. P45452. MMP-13 fTHP FRET cleavage, Mca fluorescence. inhibition, % at 4 µM. actives 0.07% (n = 65,000). AID 570;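 active = inhibition above the mean of compound-free control plate wells plus 3 SD, cut at about 14% in these data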;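 also: 0% = DMSO wells and 100% = wells with reference MMP-13 inhibitor after basal subtraction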
AP complement = alternative pathway complement inhibition, orthogonal assay | Human serum alternative complement pathway, LPS-coated ELISA, C3 deposition; tested in compound mixtures | actives 0.08% (n = 62,000) | inhibition, % at 5 µM | AID 1235;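 active = inhibition above 30% in each of the two pooled mixtures holding the compound, so the lower value exceeds 30%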;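 also: 0% = serum in Mg-EGTA without compound and 100% = EDTA serum blank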
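Medium: diluted human serum in Mg2+-EGTA GVB++. Assay system: human serum complement alternative pathway, C3 deposition onto LPS. Also added: Plate-bound LPS. Technique: Anti-C3 ELISA, OD 450 nm. Measure: percent inhibition. Incubation: 1 h at 37 °C. Dosing: 5 µM each compound, pools of ten, 50 µM per pool.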
The depositor's hits bear a star; nt = no result given; ! = a repeat was not active. Only a selection was taken, and hits are over-represented in it overall.

SMILES	hDAT+cocaine	D1 mod	Calb biofilm kill	MMP13 inh	AP complement
NC(=O)C1CCN(C(=O)CN(c2cccc(C(F)(F)F)c2)S(=O)(=O)c2ccccc2)CC1	-0.096	-2.3*	8	-1	0
CC(CCc1ccco1)NC(=O)Nc1cccc(F)c1 (stereo unspecified)	-2.6*	-0.26	6	-2	-9
CN1C(=O)c2c(sc3c2CC(C)(C)SC3)N2CCN=C12	0.98	0.12	9	-9	35*
C=C(C)c1sc(-c2ccc(Cl)cc2)nc1C	-0.57	nt	nt	nt	nt
O=C(NCCO)c1ccccc1O	-9.9*	nt	8	nt	nt
CN(C)c1ccc(C2=NOC(CN3C(=O)c4ccccc4S3(=O)=O)C2)cc1 (stereo unspecified)	0.51	-5.7*	8	0	18
Cc1cc(-c2cc(-c3ccccc3)on2)nc(NCC2CC2)n1	-0.032	nt	nt	nt	nt
CCc1ccc(CNc2ccc(O)cc2)cc1	2.9*	-0.78	5	2	1
CCc1ccc(NC(=O)c2ccc3c(c2)C(=O)N(CCOC)C3Nc2ccc(CC)cc2)cc1 (stereo unspecified)	-0.097	nt	nt	nt	nt
COc1ccccc1N1CCN(C(=O)CCNS(=O)(=O)c2ccc(Br)s2)CC1	-3.9*	-0.52	7	-2	6
CCC1(C)C2(C#N)C(N)=NC(OC)(OC)C12C#N (stereo unspecified)	0.079	0.24	-4	nt	32*
COc1ccccc1NC(=O)c1oc2ccccc2c1NC(=O)c1cc(OC)c(OC)c(OC)c1	nt	14*	4	4	2
Cc1nc(-c2cccc(NC(=O)c3cccs3)c2)cs1	3.2*	nt	5	nt	nt
Cc1ccccc1OCc1nnc(SCC(=O)N2CCc3ccccc32)n1C	-8.6*	nt	-1	nt	nt
CCCCNC(=O)c1sc2ncnc(N3CCc4ccccc4C3)c2c1C	4.2*	nt	7	nt	nt
CC(C)OC(=O)CSc1nnc(-c2ccco2)n1N	nt	-3.1*	5	3	3
CC(=O)Nc1cc(C(C)(C)C)c(O)c(C(C)(C)C)c1	0.2	nt	68*	nt	nt
CCn1nnnc1SCC(=O)N1CCCc2ccccc21	-0.21	nt	7	nt	nt
CCOC(=O)c1sc(SCc2ccccc2)c2c1CC(C)(C)CC2=O	1.1	nt	nt	nt	nt
O=C(NC1CCCC1)c1cnn2c(C(F)(F)F)cc(-c3ccco3)nc12	0.16	3.5	7	-7	7
COc1ccc(Nc2ccc3c(c2)=NC2(CCCCC2)[N+]=3[O-])cc1	0.53	-2.7*	nt	nt	-19
CCn1c2ccccc2c2cc(NC(C)=O)ccc21	1.5	nt	44*	nt	nt
O=C(Nc1ccc(S(=O)(=O)N2CCc3ccccc32)cc1)c1ccc2c(c1)OCO2	0.88	0.22	-2	2	1
CC(C)Cc1nnc(NS(C)(=O)=O)s1	-7.8*	nt	13	nt	nt
CCCOC(=O)c1ccc(-n2nnnc2SCC(=O)N2CCCCC2)cc1	-0.079	-3.7*	8	5	11
SMILES	hDAT+cocaine	D1 mod	Calb biofilm kill	MMP13 inh	AP complement
O=C(CCCOc1ccccc1)N1CCN(c2ccccn2)CC1	2.4	-2.9*	6	-16	5
CCOC(=O)c1nn(-c2ccccc2C)c2nc(-c3ccc(Cl)cc3)c(C#N)c(=O)n12	0.78	nt	nt	nt	nt
Cc1oc2cc3c(C(=O)OCCN(C)C)c(C)oc3cc2c1C(=O)OCCN(C)C	nt	-3.4*	8	2	6
CC(=O)c1c(C)[nH]c(C(=O)OCC(=O)N2CCc3ccccc32)c1C	-2.6*	nt	9	nt	nt
Cc1cccc(NC(=O)C23CCC(C)(C2Br)C3(C)C)c1 (stereo unspecified)	-8.5*	nt	nt	nt	nt
Cc1sc2nc(SCC(=O)c3cc(C)n(CC4CCCO4)c3C)n(C(C)C)c(=O)c2c1C (stereo unspecified)	2	-2.3*	7	-1	12
O=C(COc1ccc(S(=O)(=O)NC2CCCCC2)cc1Cl)N1CCN(c2ccccc2)CC1	0.63	nt	5	nt	nt
Cc1nc(Nc2ncc3c(n2)CC(C)(C)CC3=O)nc2ccccc12	nt	nt	nt	3	nt
O=c1[nH]c2cc3c(cc2cc1C(c1nnnn1CC1CCCO1)N1CCCCCC1)OCCO3 (stereo unspecified)	0.53	nt	5	nt	nt
COC(=O)C1=C(O)/C(=C\c2ccc(O)c(OC)c2)N=C1C	-0.8	nt	2	nt	nt
